Assay [1] concerns the target T1, 17-beta-hydroxysteroid dehydrogenase type 3 (Rattus norvegicus) (UniProt O54939).
T1 sequence (whole entry): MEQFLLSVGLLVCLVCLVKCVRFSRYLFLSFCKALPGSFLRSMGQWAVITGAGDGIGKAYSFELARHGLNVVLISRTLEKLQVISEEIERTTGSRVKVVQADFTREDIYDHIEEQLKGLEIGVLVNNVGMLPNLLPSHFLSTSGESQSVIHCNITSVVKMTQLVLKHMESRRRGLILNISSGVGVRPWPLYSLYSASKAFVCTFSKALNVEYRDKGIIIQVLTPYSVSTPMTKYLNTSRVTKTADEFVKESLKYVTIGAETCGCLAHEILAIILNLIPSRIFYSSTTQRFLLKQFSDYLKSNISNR
Description: Inhibition of 17beta-HSD3 in rat testes microsomal fraction using [14C]-4-androstene-3,17-dione as substrate assessed as testosterone formation at 0.1 uM after 2 hrs by thin layer chromatography. The assay is classed as microsomes. The settings on record: Testis. Put shortly: (§1)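 Rat testis microsomes supplying 17β-HSD3, converting [14C]-4-androstene-3,17-dione (50 nM) into testosterone. Inhibition of this transformation is measured at a fixed inhibitor concentration and expressed as mean ± SD of triplicate.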

Assay [2] has as its target T1, 17-beta-hydroxysteroid dehydrogenase type 3 (Rattus norvegicus). In words: Inhibition of 17beta-HSD3 in rat testes microsomal fraction using [14C]-4-androstene-3,17-dione as substrate assessed as testosterone formation at 1 uM after 2 hrs by thin layer chromatography. The assay is classed as microsomes. The following applies: Testis. Put shortly:
as §1

For assay [3], the target named is T2, 17-beta-hydroxysteroid dehydrogenase type 3 (Rattus norvegicus, UniProt O54939).
T2 sequence (O54939 whole entry): T1 sequence (whole entry)
Description: Inhibition of 17beta-HSD3 in rat testes microsomal fraction using [14C]-4-androstene-3,17-dione as substrate assessed as testosterone formation after 2 hrs by thin layer chromatography. An outline of the steps: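 Rat testis microsomal fraction as 17β-HSD3 source, converting [14C]-Δ4-dione (50 nM) to [14C]-testosterone. Activity is plotted against log inhibitor concentration. IC50 is fitted from the inhibition curves. Values are mean ± SD of triplicates.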

With `O=C1OC2(CCCCC2)CN[C@H]1Cc1ccccc1`, the values for the inhibition in assay [1] and in assay [2] were 6.2% and 19.5%, respectively.
Consider `CC1CN(S(=O)(=O)c2ccccc2C(F)(F)F)C(C)CN1C[C@@]1(O)CC[C@@]2(C)[C@@H](CC[C@@H]3[C@@H]2CC[C@]2(C)C(=O)CC[C@@H]32)C1` (stereo partly specified), for which the inhibition in assay [1] was 47.3%. Moreover, in assay [3], the IC50 amounted to 14 nM.
As to `C[C@]12CC[C@]3(CN[C@@H](Cc4ccccc4)C(=O)O3)C[C@@H]1CC[C@@H]1[C@@H]2CC[C@]2(C)C(=O)CC[C@@H]12`, the inhibition came to 48.8% in assay [1] and 92% in assay [2]. The IC50 in assay [3] was 22 nM.
In the case of `C[C@]12CC[C@@]3(C[C@@H]1CC[C@@H]1[C@@H]2CC[C@]2(C)C(=O)CC[C@@H]12)CN(Cc1ccccc1)[C@@H](Cc1ccccc1)C(=O)O3`, the results for the inhibition in assay [1] and in assay [2] were 58.2% and 90.4%, respectively. Besides, the IC50 in assay [3] turned out to be 58 nM.
As for `C[C@]12CC[C@@]3(C[C@@H]1CC[C@@H]1[C@@H]2CC[C@]2(C)C(=O)CC[C@@H]12)CN(Cc1ccccc1)[C@H](Cc1ccccc1)C(=O)O3`, the figures for the inhibition in assay [1] and in assay [2] were 25.6% and 87.3%, respectively.
In the same order, the values of `C[C@]12CC[C@]3(CN[C@H](Cc4ccccc4)C(=O)O3)C[C@@H]1CC[C@@H]1[C@@H]2CC[C@]2(C)C(=O)CC[C@@H]12` are 18.5% and 63.2%.
In the same order, the values of `O=C1OC2(CCCCC2)CN(Cc2ccccc2)[C@H]1Cc1ccccc1` are 24.2% and 24.3%.

The values are drawn from ChEMBL document CHEMBL3085755, “Synthesis of 3-spiromorpholinone androsterone derivatives as inhibitors of 17β-hydroxysteroid dehydrogenase type 3” (Bioorg Med Chem Lett, 2013).
